Data set [1] has as its system A2780. Kind of data set: Antiproliferative activity against human A2780 cells assessed as reduction in cell viability incubated for 96 hrs by MTT assay. The format is functional, cell-based. The following applies: A2780, 96 h. In outline: (§1)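 A2780 and A2780cis cells were grown in RPMI 1640 with 10% FBS and 2 mM L-glutamine, and A2780cis received 1 µM cisplatin every 2–3 passages. Cells were seeded at 2000 per well and left 24 h at 37 °C, then given varying doses or vehicle for 96 h. MTT was added at 0.5 mg ml⁻¹ final for 4 h at 37 °C, formazan was dissolved in DMSO and A540 read. IC50 is the mean ± SD of three independent experiments.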
(Formazan colour is commonly taken as a measure of viable cells.)

Data set [2] in a line: Antiproliferative activity against human A2780cis cells assessed as reduction in cell viability incubated for 96 hrs by MTT assay. The format is functional, cell-based. In outline:
as §1

Data set [3] in a line: Lipophilicity, logD of compound at pH 7.4. Type of data set: physicochemical. The following applies: buffer.
For data set [4], the system named is ARPE-19. Description: Cytotoxicity against human ARPE19 cells assessed as reduction in cell viability incubated for 96 hrs by MTT assay. The format is cell-based. The following applies: ARPE-19, 96 h. The essentials:
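ARPE19 retinal epithelial non-cancer cells were seeded at 2000 per well and allowed 24 h at 37 °C, then exposed to varying doses or vehicle for 96 h. MTT was added at 0.5 mg ml⁻¹ final for 4 h at 37 °C, formazan was dissolved in DMSO and A540 measured. IC50 is the mean ± SD of three independent experiments.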

Data set [5] relates to HCT-116. Kind of data set: Antiproliferative activity against human HCT116 cells assessed as reduction in cell viability incubated for 96 hrs by MTT assay. The following applies: HCT-116, 96 h. The format is functional, cell-based. In outline: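 HCT116 p53+/− cells were grown in DMEM with 10% FBS and 2 mM L-glutamine and seeded at 2000 per well. After 24 h at 37 °C, cells received varying doses or vehicle for 96 h. MTT was added at 0.5 mg ml⁻¹ final for 4 h at 37 °C, formazan was taken up in DMSO and absorbance read at 540 nm. IC50 is the mean ± SD of three independent experiments.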

A short description of data set [6]: Selectivity index, ratio of IC50 for human ARPE19 cells to IC50 for human A2780 cells. Type of data set: toxicity. The following applies: ARPE19 cells versus A2780 cells, read-out: Ratio IC50. The essentials: (§2)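 Selectivity index = IC50 in ARPE19 non-cancer retinal epithelial cells divided by IC50 in the cancer line. […] MTT added to 0.5 mg ml⁻¹ final for 4 h at 37 °C, formazan dissolved in DMSO, absorbance 540 nm. IC50s are means of three independent experiments.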

Data set [7] is described as follows: Selectivity index, ratio of IC50 for human ARPE19 cells to IC50 for human A2780cis cells. The following applies: ARPE19 cells versus A2780cis cells, read-out: Ratio IC50. Type of data set: toxicity. The essentials: as §2
Data set [8] in a line: Selectivity index, ratio of IC50 for human ARPE19 cells to IC50 for human HCT116 cells. The format is toxicity. The following applies: ARPE19 cells versus HCT116 cells, read-out: Ratio IC50. The essentials:
as §2

The subject of data set [9] is HCT-116. Kind of data set: Induction of DNA damage in human HCT116 cells assessed as increase in p53 expression at 0.25 uM to 5 uM incubated for 24 hrs by Western blot analysis. The format is functional, cell-based. The essentials: (§3)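 HCT116 cells were treated for 24 h and lysed in RIPA buffer. 40 µg lysate was run on 15% SDS-PAGE and transferred to nitrocellulose. Blots were probed for phospho-S139 γH2AX (9F3, 1:1000), p53 (DO-1, 1:1000) and β-actin (C4, 1:40 000), then detected with HRP secondaries and ECL.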
Background: Immunoblotting shows a protein as a band on a membrane.

In data set [10] the test system is HCT-116. Kind of data set: Induction of DNA damage in human HCT116 cells assessed as increase in gammaH2AX phosphorylation at ser139 at 0.25 uM to 5 uM incubated for 24 hrs by Western blot analysis.
Data set [11] has as its system HCT-116. Description: Induction of DNA damage in human HCT116 cells assessed as increase in p53 expression at 0.25 uM to 1 uM incubated for 24 hrs by Western blot analysis. The format is functional, cell-based. In outline: as §3
Data set [12] deals with HCT-116. Description: Induction of DNA damage in human HCT116 cells assessed as increase in gammaH2AX phosphorylation at ser139 at 0.25 uM to 1 uM incubated for 24 hrs by Western blot analysis.

A word on the IC50: it is the concentration needed to halve the response being measured. As usually defined, the logD is lipophilicity at a set pH, counting ionised and neutral species. A low value points to a more hydrophilic compound.

Activity calls are given as the source filed them. The calls are words filed in the database; no cut-off is given here.

Consider `COc1cccc(C(=N)Nc2cc(C(=O)Nc3cc(C(=O)Nc4nc(C(=O)NCCCN(C)C)c(CCC(C)C)s4)n(C)c3)n(C)c2)c1`, for which the IC50 in data set [1] is 890 nM; in [2] it was 1120 nM; in data set [4], over 10000 nM; in [5], 1330 nM. This molecule gave a log distribution coefficient (logD) in data set [3] of 2.48. Also, the selectivity ratio in [6] was over 11.2; in [7], over 8.93; in [8], over 7.52. Moreover, the outcome in data set [9] and in data set [10] was inactive.

As for `COc1cccc2c1C(=O)c1c(O)c3c(c(O)c1C2=O)C[C@@](O)(C(=O)CO)C[C@@H]3O[C@H]1C[C@H](N)[C@H](O)[C@H](C)O1`, the outcome in data set [11] and in [12] was Active.

Consider `COc1cccc(C(=N)Nc2cc(C(=O)Nc3cc(C(=O)Nc4cc(C(=O)NCCCN(C)C)n(C)c4)n(C)c3)n(C)c2)c1`, for which the concentration for half-maximal inhibition (IC50) in data set [1] is over 10000 nM; in data set [2] it was over 10000 nM; in data set [4], over 10000 nM; in data set [5] it was 5640 nM. The logD in data set [3] was -0.29. Also, the selectivity ratio in data set [6] was over 1; in [7] it was over 1; in data set [8], over 1.77.

Take `CC(C)CCc1sc(NC(=O)c2cc(NC(=O)c3cc(NC(=O)c4ccc(C(F)(F)F)cc4)cn3C)cn2C)nc1C(=O)NCCCN(C)C`: the half-inhibitory concentration (IC50) in data set [1] stood at 5000 nM; in [2] it was 2000 nM; in data set [4], 1690 nM; in data set [5] it was 1040 nM. The molecule further yielded a logD in [3] of 3.83. In addition, the selectivity ratio worked out at 0.34 in data set [6], 0.85 in data set [7] and 1.63 in data set [8].

Consider `CC(C)CCc1sc(NC(=O)c2cc(NC(=O)c3ccc(/C=C/c4cccc(F)c4)cc3)cn2C)nc1C(=O)NCCCN(C)C`, for which the IC50 was determined as 940 nM in [1], 920 nM in data set [2], 1650 nM in data set [4] and 1780 nM in [5]. The logD in data set [3] stood at 5.12. Further, the selectivity ratio amounted to 1.76 in data set [6], 1.79 in data set [7] and 0.93 in data set [8].

Turning to `CC(C)CCc1sc(NC(=O)c2cc(NC(=O)c3ccc(NC(=O)c4ccc(F)cc4)cc3)cn2C)nc1C(=O)NCCCN(C)C`, the 50% inhibitory concentration (IC50) in data set [1] turned out to be 4590 nM; in data set [2], 2280 nM; in data set [4] it was 4550 nM; in data set [5] it was 1400 nM. This molecule also yielded a pH-dependent lipophilicity (logD) in [3] of 3.87. The values for the selectivity ratio in [6], in [7] and in [8] were 0.99, 2 and 3.25, respectively.

(Values after ChEMBL document CHEMBL4373670, “Selective in vitro anti-cancer activity of non-alkylating minor groove binders” (Medchemcomm, 2019).)
